IC50 and EC50 data for 31 molecules are collected here from ChEMBL document CHEMBL1132624, “Guanidine derivatives as combined thromboxane A2 receptor antagonists and synthase inhibitors” (J Med Chem, 1999).

One assay has as its target T1, Thromboxane A2 receptor (Homo sapiens, UniProt P21731).
T1 sequence (P21731 whole entry): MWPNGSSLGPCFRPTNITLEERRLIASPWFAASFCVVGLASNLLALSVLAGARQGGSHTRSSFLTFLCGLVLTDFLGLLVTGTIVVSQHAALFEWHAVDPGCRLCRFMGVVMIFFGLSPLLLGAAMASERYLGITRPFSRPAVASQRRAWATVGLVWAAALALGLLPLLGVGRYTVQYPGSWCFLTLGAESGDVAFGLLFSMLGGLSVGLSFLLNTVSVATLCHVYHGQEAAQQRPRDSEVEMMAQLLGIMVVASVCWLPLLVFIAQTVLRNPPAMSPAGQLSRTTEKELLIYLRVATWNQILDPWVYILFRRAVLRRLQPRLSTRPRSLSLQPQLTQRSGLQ
In words: In vitro activity on thromboxane A2 receptor antagonism in gel filtered human platelets. The assay is classed as functional. An outline of the steps:
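Human gel-filtered platelets; competitive displacement of the high-affinity radioligand ³H-SQ 29,548 from the PGH2/TXA2 receptor; IC50 from displacement. Run at least in duplicate.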

The species entered for another assay is Homo sapiens. In words: In vitro activity expressed as EC50 for inhibition of collagen induced platelet aggregation. The assay is classed as functional.
The target in a further assay is T2, Thromboxane-A synthase (Homo sapiens, UniProt P24557).
T2 sequence (P24557 whole entry): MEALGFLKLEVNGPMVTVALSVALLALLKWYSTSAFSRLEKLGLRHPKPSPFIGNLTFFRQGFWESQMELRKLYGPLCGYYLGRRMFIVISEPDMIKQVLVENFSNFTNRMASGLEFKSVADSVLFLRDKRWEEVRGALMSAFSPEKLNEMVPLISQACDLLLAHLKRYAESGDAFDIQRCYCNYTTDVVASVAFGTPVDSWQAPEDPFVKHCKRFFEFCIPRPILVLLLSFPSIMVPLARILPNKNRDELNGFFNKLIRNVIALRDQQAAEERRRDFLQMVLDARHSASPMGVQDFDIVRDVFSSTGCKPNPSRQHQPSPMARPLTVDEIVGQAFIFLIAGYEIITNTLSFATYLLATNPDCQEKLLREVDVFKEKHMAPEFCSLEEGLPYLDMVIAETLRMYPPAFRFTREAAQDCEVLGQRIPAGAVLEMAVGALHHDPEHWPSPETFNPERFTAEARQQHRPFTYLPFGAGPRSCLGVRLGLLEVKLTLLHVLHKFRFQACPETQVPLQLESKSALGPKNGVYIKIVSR
In words: In vitro activity on thromboxane A2 synthase inhibition in gel filtered human platelets.

Usually IC50 stands for the concentration at which inhibition is half-maximal. In general, EC50 refers to the concentration at which the effect is half-maximal. A high value points to lower potency in that assay. As for `CC(C)(C)/N=C(\NC#N)Nc1cccc(/C(=N/OCCCCC(=O)O)c2cccnc2)c1`, the IC50 at Thromboxane A2 receptor was determined as 510 nM; against Thromboxane-A synthase, 230 nM. Further, in the assay listed under Homo sapiens, the EC50 worked out at 17000 nM.
For `CC(C)(C)/N=C(\NC#N)Nc1cccc(/C(=C\CCC(=O)O)c2cccnc2)c1`, the figures for the IC50 against Thromboxane A2 receptor and against Thromboxane-A synthase were 81 nM and 400 nM, respectively. In the assay listed under Homo sapiens, this molecule displayed a concentration giving a half-maximal response (EC50) of 13000 nM.
For `CC(C)(C)Nc1c(Nc2cccc(/C(=C\CCCC(=O)O)c3cccnc3)c2)c(=O)c1=O`, in that order: 830 nM, 230 nM and 59000 nM.
For `O=C(O)CCC/C=C(/c1cccnc1)c1cccc(N/C(=N\C2CCCC2)NC(=O)c2ccccc2)c1`, in that order: 110 nM, 4 nM and 16000 nM.
For `O=C(O)CCC/C=C(/c1cccnc1)c1cccc(N/C(=C/[N+](=O)[O-])NC2CCCCC2)c1`, in that order: 440 nM, 310 nM and 15000 nM.
For the molecule `CC(C)(C)/N=C(\NC#N)Nc1cccc(/C(=C\CCCCCC(=O)O)c2cccnc2)c1`, the IC50 at Thromboxane A2 receptor is 77 nM; on Thromboxane-A synthase, 5 nM. The 50% effective concentration (EC50) in the assay listed under Homo sapiens worked out at 1700 nM.
For `CC(C)(C)/N=C(\NC#N)Nc1cccc(/C(=C\CCCCC(=O)O)c2cccnc2)c1`, in that order: 330 nM, 6 nM and 3700 nM.
In the case of `CC(C)C/N=C(/NC#N)Nc1cccc(/C(=C\CCCC(=O)O)c2cccnc2)c1`, the EC50 in the assay listed under Homo sapiens is 350 nM. This molecule also showed an IC50 against Thromboxane-A synthase of 25 nM.
Molecule `CC(C)(C)NC(Nc1cccc(/C(=C\CCCC(=O)O)c2cccnc2)c1)=C(C#N)C#N` returned an IC50 against Thromboxane A2 receptor of 3 nM. In the assay filed under Homo sapiens, a half-maximal response (EC50) required 120 nM.
For the molecule `N#CN/C(=N/C1CCCC1)Nc1cccc(/C(=C\CCCC(=O)O)c2cccnc2)c1`, the EC50 in the assay listed under Homo sapiens was determined as 500 nM. This lies in the sub-micromolar range.
`CC(C)(C)NC(=O)Nc1cccc(/C(=C\CCCC(=O)O)c2cccnc2)c1`: the figures for the IC50 against Thromboxane A2 receptor and on Thromboxane-A synthase were 1300 nM and 40 nM, respectively. For the same molecule, in the assay filed under Homo sapiens, the concentration for a half-maximal effect (EC50) was found to be 9000 nM.
For `N#CN/C(=N/C1CC1)Nc1ccc(/C(=C\CCCC(=O)O)c2cccnc2)cc1`, in that order: 21000 nM, 3900 nM and 42000 nM.
For `N/C(=N/C1CCCC1)Nc1cccc(/C(=C\CCCC(=O)O)c2cccnc2)c1`, in that order: 1700 nM, 3900 nM and 21000 nM.
For `N#CN/C(=N/C12CC3CC(CC(C3)C1)C2)Nc1cccc(/C(=C\CCCC(=O)O)c2cccnc2)c1`, in that order: 83 nM, 3 nM and 500 nM.
Regarding `CN(C)CC/N=C(/NC#N)Nc1cccc(/C(=C\CCCC(=O)O)c2cccnc2)c1`, the IC50 was found to be 1000 nM against Thromboxane A2 receptor and 2900 nM against Thromboxane-A synthase. The EC50 in the assay listed under Homo sapiens was determined as 6800 nM.
As for `CC(C)(C)/N=C(\Nc1cccc(/C(=C\CCCC(=O)O)c2cccnc2)c1)NS(=O)(=O)c1ccccc1`, the EC50 in the assay listed under Homo sapiens stood at 3300 nM. This molecule had an IC50 against Thromboxane-A synthase of 3 nM.
With `C/N=C(/NC#N)Nc1cccc(/C(=C\CCCC(=O)O)c2cccnc2)c1`, the IC50 at Thromboxane A2 receptor was 16 nM; against Thromboxane-A synthase, 250 nM. This molecule came in with an EC50 in the assay listed under Homo sapiens of 460 nM.
For `CC(C)(C)/N=C(\NC#N)Nc1cccc(/C(=N\OCCCCC(=O)O)c2cccnc2)c1`, the IC50 against Thromboxane A2 receptor is 310 nM; against Thromboxane-A synthase it was 5 nM. Further, the midpoint of the response in the assay filed under Homo sapiens, the EC50, lay at 5200 nM.
Regarding `CC(C)C/N=C(/NC(N)=O)Nc1cccc(/C(=C\CCCC(=O)O)c2cccnc2)c1`, the IC50 against Thromboxane A2 receptor was found to be 610 nM; at Thromboxane-A synthase it was 200 nM. The EC50 in the assay filed under Homo sapiens was determined as 12000 nM.
In turn, `N#CN/C(=N/C1CCCCC1)Nc1ccc(/C(=C\CCCC(=O)O)c2cccnc2)cc1` gave an EC50 in the assay filed under Homo sapiens of 31000 nM.
Take `CC(C)(C)/N=C(\Nc1cccc(/C(=C\CCCC(=O)O)c2cccnc2)c1)NS(C)(=O)=O`: the results for the IC50 on Thromboxane A2 receptor and against Thromboxane-A synthase were 330 nM and 25 nM, respectively. In the assay listed under Homo sapiens, this molecule had an EC50 of 6100 nM.
With `CN(C)/C(=N/c1cccc(/C(=C\CCCC(=O)O)c2cccnc2)c1)NC#N`, the IC50 at Thromboxane A2 receptor came to 120 nM; against Thromboxane-A synthase it was 26 nM. Also, the EC50 in the assay listed under Homo sapiens amounted to 1000 nM.
For `CC(C)(C)/N=C(/S)Nc1cccc(/C(=C\CCCC(=O)O)c2cccnc2)c1`, the half-maximal inhibitory concentration (IC50) against Thromboxane A2 receptor stood at 38 nM; at Thromboxane-A synthase, 22 nM. Besides, the EC50 in the assay listed under Homo sapiens was found to be 2000 nM.
For `N#CN/C(=N/C1CCCCC1)Nc1cccc(/C(=C\CCCC(=O)O)c2cccnc2)c1`, in that order: 47 nM, 3 nM and 5800 nM.
For `CC(C)CC/N=C(/NC#N)Nc1cccc(/C(=C\CCCC(=O)O)c2cccnc2)c1`, the EC50 in the assay filed under Homo sapiens turned out to be 690 nM.
As for `N#CN/C(=N/Cc1cccnc1)Nc1cccc(/C(=C\CCCC(=O)O)c2cccnc2)c1`, the results for the IC50 against Thromboxane A2 receptor and against Thromboxane-A synthase were 130 nM and 320 nM, respectively. In the assay listed under Homo sapiens, this molecule showed an EC50 of 6900 nM.
For `CC(C)C/N=C(\Nc1cccc(/C(=C\CCCC(=O)O)c2cccnc2)c1)Nc1nn[nH]n1`, in that order: 300 nM, 930 nM and 22000 nM.
`N#CN/C(N)=N\c1cccc(/C(=C\CCCC(=O)O)c2cccnc2)c1`: the IC50 on Thromboxane A2 receptor turned out to be 35 nM; on Thromboxane-A synthase, 430 nM. Besides, the EC50 in the assay filed under Homo sapiens is 1000 nM.
Regarding `N#CN/C(=N/Cc1ccccc1)Nc1cccc(/C(=C\CCCC(=O)O)c2cccnc2)c1`, the 50% inhibitory concentration (IC50) at Thromboxane A2 receptor came to 32 nM; at Thromboxane-A synthase it was 11 nM. The same molecule registered an EC50 in the assay listed under Homo sapiens of 1600 nM.
In turn, `CC(C)(C)/N=C(\NC#N)Nc1cccc(/C(=C/CCCC(=O)O)c2cccnc2)c1` had an IC50 on Thromboxane A2 receptor of 2600 nM. Moreover, in the assay filed under Homo sapiens, the EC50 was determined as 48000 nM.
In the assay filed under Homo sapiens, `CC(C)(C)N/C(=N\C#N)Nc1cccc(/C(=C\CCCC(=O)O)c2cccnc2)c1` [TERBOGREL] came in with an EC50 of 310 nM.
